Active and inactive are the calls of the source. No cut-off for these calls is given here.
How the values were obtained:
COLO 205 [1] = assay: Growth inhibition of human COLO205 cells harboring B-Raf V600E mutant after 48 hrs by sulforhodamine B assay; format: functional, cell-based
Procedure, shortened: (§1)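 Tested in the NCI-60 human tumor cell line screen as DMSO solutions. Results analyzed with CellMiner bioinformatics tools.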

Malme-3M = assay: Growth inhibition of human MALME-3M cells harboring B-Raf V600E mutant after 48 hrs by sulforhodamine B assay; format: functional, cell-based; procedure, shortened: as §1
SK-MEL-5 = assay: Growth inhibition of human SK-MEL-5 cells harboring B-Raf V600E mutant after 48 hrs by sulforhodamine B assay; format: functional, cell-based; procedure, shortened: as §1
MDA-MB-435 = assay: Growth inhibition of human MDA-MB-435 cells harboring B-Raf V600E mutant after 48 hrs by sulforhodamine B assay; format: functional, cell-based; procedure, shortened: as §1
[2] = biological target: Serine/threonine-protein kinase B-raf (Homo sapiens) (UniProt P15056); assay: Inhibition of B-Raf (unknown origin) at 10 uM using inactive MEK as substrate pretreated for 20 mins followed by substrate addition and measured after 30 mins in presence of [gamma32P]ATP by autoradiography
Sequence of Serine/threonine-protein kinase B-raf (Homo sapiens) (P15056 whole entry): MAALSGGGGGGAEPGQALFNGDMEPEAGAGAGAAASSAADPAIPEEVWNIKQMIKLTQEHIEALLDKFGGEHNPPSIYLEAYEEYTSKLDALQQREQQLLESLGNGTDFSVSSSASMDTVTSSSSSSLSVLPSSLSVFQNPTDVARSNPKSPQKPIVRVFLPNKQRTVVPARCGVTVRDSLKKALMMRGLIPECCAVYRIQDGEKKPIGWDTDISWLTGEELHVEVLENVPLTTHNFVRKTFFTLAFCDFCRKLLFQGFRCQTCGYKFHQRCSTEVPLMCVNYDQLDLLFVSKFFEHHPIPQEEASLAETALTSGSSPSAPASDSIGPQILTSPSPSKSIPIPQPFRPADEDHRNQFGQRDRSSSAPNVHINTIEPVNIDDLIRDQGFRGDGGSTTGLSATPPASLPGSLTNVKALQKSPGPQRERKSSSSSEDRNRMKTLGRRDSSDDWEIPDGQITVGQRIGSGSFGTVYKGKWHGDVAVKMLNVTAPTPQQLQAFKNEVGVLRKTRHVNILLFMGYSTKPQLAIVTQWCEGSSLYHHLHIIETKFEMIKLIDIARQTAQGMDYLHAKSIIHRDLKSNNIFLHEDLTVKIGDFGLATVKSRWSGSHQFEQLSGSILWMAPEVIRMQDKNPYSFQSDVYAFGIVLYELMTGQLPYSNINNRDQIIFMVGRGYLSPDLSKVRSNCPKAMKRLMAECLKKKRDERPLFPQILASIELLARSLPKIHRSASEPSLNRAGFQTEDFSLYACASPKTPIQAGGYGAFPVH

[3] = biological target: RAF proto-oncogene serine/threonine-protein kinase (Homo sapiens) (UniProt P04049); assay: Inhibition of C-Raf (unknown origin) at 10 uM using inactive MEK as substrate pretreated for 20 mins followed by substrate addition and measured after 30 mins in presence of [gamma32P]ATP by autoradiography
Sequence of RAF proto-oncogene serine/threonine-protein kinase (Homo sapiens) (P04049 whole entry): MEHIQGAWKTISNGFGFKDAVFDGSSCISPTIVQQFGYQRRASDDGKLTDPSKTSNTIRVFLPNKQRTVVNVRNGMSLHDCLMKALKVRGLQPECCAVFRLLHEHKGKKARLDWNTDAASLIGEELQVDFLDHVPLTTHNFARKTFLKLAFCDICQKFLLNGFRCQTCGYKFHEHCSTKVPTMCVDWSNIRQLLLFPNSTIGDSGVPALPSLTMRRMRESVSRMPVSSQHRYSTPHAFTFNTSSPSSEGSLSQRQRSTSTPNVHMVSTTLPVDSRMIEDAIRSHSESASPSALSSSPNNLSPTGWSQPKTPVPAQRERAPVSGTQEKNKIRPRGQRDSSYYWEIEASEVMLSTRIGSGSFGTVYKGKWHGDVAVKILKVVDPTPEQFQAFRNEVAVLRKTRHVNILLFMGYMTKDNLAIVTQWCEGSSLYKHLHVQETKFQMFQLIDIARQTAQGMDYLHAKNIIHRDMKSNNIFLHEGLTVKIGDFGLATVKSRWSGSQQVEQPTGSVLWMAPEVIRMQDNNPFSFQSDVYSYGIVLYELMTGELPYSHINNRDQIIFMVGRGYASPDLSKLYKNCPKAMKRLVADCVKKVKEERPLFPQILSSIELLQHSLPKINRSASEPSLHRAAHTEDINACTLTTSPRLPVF

[4] = biological target: Dual specificity mitogen-activated protein kinase kinase 1 (Homo sapiens) (UniProt Q02750); assay: Inhibition of wild-type MEK1 (unknown origin) at 10 uM using inactive ERK2 as substrate pretreated for 20 mins followed by substrate addition and measured after 30 mins in presence of [gamma32P]ATP by autoradiography
Sequence of Dual specificity mitogen-activated protein kinase kinase 1 (Homo sapiens) (Q02750 whole entry): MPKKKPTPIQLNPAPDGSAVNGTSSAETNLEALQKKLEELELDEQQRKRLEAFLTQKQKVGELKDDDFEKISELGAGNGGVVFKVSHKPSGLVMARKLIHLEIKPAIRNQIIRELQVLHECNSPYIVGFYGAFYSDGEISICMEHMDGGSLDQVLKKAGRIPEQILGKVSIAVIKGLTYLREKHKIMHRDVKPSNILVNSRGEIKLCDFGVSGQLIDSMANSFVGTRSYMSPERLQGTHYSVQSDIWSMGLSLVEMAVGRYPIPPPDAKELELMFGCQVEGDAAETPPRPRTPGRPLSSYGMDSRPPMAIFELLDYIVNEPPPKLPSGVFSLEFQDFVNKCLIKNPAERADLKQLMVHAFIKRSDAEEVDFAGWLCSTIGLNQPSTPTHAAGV

Homo sapiens = species on record: Homo sapiens; assay: Inhibition of ERK (unknown origin)
COLO 205 [5] = assay: Down regulation of total ERK level in human COLO205 cells harboring B-Raf V600E mutant at 1 to 10 uM measured after 18 hrs by Western blot analysis; format: functional, cell-based
Procedure, shortened: (§2)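 Colo205 cells grown at 37 °C, 5% CO2 in RPMI-1640 with 10% FBS and 2 mM L-glutamine. Compounds added in DMSO (final 0.1% v/v), vehicle-only controls. Cells washed twice in ice-cold PBS, lysed in RIPA buffer (pH 8.0, with protease and phosphatase inhibitors). Lysates clarified, equalized for protein, then immunoblotted for B-Raf, C-Raf, ERK2, MEK1, pS217/221-MEK and pT202/Y204-ERK.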

[6] = biological target: T1, Dual specificity mitogen-activated protein kinase kinase; MEK1/2 (Homo sapiens) (UniProt P36507+Q02750); assay: Increase in MEK phosphorylation in human COLO205 cells harboring B-Raf V600E mutant at 1 uM after 18 hrs by Western blot analysis; format: cell-based; procedure, shortened: as §2
T1 sequence (P36507 whole entry, looked up): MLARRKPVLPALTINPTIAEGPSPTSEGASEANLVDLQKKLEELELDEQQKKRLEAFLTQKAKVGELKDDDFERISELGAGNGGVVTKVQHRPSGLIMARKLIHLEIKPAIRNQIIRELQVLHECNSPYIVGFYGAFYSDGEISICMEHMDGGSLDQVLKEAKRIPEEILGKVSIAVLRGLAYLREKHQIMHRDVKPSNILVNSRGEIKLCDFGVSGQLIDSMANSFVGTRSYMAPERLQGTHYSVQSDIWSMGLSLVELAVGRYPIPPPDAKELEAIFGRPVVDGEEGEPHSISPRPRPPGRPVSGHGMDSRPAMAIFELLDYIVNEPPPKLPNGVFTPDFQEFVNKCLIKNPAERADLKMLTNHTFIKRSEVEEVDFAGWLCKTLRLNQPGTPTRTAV
T1 sequence (Q02750 whole entry, looked up): as the sequence (Q02750 whole entry) above

[7] = test system: Serine/threonine-protein kinase B-raf (Homo sapiens), P15056 [V600E]; assay: Increase in ERK phosphorylation in human COLO205 cells harboring B-Raf V600E mutant at 1 uM after 18 hrs by Western blot analysis; format: cell-based; procedure, shortened: as §2
Sequence of Serine/threonine-protein kinase B-raf (Homo sapiens), P15056 [V600E] (P15056 whole entry V600E): as the sequence (P15056 whole entry) above, with V600E counted along it

COLO 205 [8] = assay: Effect on total B-Raf level in human COLO205 cells harboring B-Raf V600E mutant at 1 to 10measured after 18 hrs by Western blot analysis; format: functional, cell-based; procedure, shortened: as §2
COLO 205 [9] = assay: Effect on total C-Raf level in human COLO205 cells harboring B-Raf V600E mutant at 1 to 10measured after 18 hrs by Western blot analysis; format: functional, cell-based; procedure, shortened: as §2
COLO 205 [10] = assay: Effect on total MEK level in human COLO205 cells harboring B-Raf V600E mutant at 1 to 10measured after 18 hrs by Western blot analysis; format: functional, cell-based; procedure, shortened: as §2
COLO 205 [11] = assay: Effect on total ERK level in human COLO205 cells harboring B-Raf V600E mutant at 1 to 10measured after 18 hrs by Western blot analysis; format: functional, cell-based; procedure, shortened: as §2
[12] = biological target: T1, Dual specificity mitogen-activated protein kinase kinase; MEK1/2 (Homo sapiens); assay: Inhibition of MEK phosphorylation in human COLO205 cells harboring B-Raf V600E mutant at 1 to 10 uM after 18 hrs by Western blot analysis; format: cell-based; procedure, shortened: as §2

inhibition [2] | inhibition [3] | inhibition [4] | inhibition (Homo sapiens) | Activity [6] | Activity [7] | inhibition [12] | Compound | growth inhibition (GI) (COLO 205 [1]) | growth inhibition (GI) (Malme-3M) | growth inhibition (GI) (SK-MEL-5) | growth inhibition (GI) (MDA-MB-435) | Activity (COLO 205 [5]) | Activity (COLO 205 [8]) | Activity (COLO 205 [9]) | Activity (COLO 205 [10]) | Activity (COLO 205 [11])
inactive | inactive | inactive | inactive | – | – | – | CSC1=C(N)C(=O)c2[nH]cc(CO)c2C1=N | Active | Active | Active | Active | inactive | – | – | – | –
inactive | inactive | inactive | inactive | Active | – | – | N=C1C2=C(NCC[S+]2[O-])C(=O)c2[nH]cc(CO)c21 (stereo unspecified) | – | – | – | – | inactive | – | – | – | –
inactive | inactive | inactive | inactive | Active | Active | – | N=C1C2=C(NCCS2)C(=O)c2[nH]cc(CO)c21 | Active | Active | Active | Active | inactive | – | – | – | –
– | – | – | – | – | – | Active | CN(C)CCOc1ccc(-c2nc(-c3ccc4c(c3)CC/C4=N/O)c(-c3ccncc3)[nH]2)cc1 | – | – | – | – | – | inactive | inactive | inactive | inactive
